{
  "source": "the RNAGym collection of RNA variant scans (doi:10.1038/s41586-018-0170-7)",
  "parents": {"B1": {"name": "tRNA (parent)", "chain": "GUUCCGUUGGCGUAAUGGUAACGCGUCUCCCUCCUAAGGAGAAGACUGCGGGUUCGAGUCCCGUACGGAACG"}},
  "data": [
    {"variants_of": "B1", "assay": "yeast fitness, log relative to wild type (ln ratio); higher = fitter; tRNA-Arg(CCU), competitive growth, 37 C, 1 M NaCl", "in_short": "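In BY4742 missing the chromosomal gene, a combinatorial tRNA-Arg(CCU) variant library was maintained on a HIS3 centromeric plasmid. Selection ran ~6.5 generations (~26.5 h) in SC-HIS 1M NaCl at 37 °C, following 4 generations in SC-HIS at 30 °C, with three outputs per input and variant counts by 125 bp paired-end Illumina sequencing. Fitness is the natural log of a genotype's generations relative to the wild type's, with generations taken as inverse-variance-weighted, OD-scaled log2 output/input frequency.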", "values": [
      {"variant": "G1A U2C G6A A43C C46U C71U", "yeast fitness (ln)": -0.0914},
      {"variant": "U2G A43C A70U C71U", "yeast fitness (ln)": -0.0697},
      {"variant": "U2C A43C A69G A70U C71U", "yeast fitness (ln)": -0.32},
      {"variant": "G1A U2C G6U C66U A69G A70U", "yeast fitness (ln)": -0.244},
      {"variant": "U2C C66U A69G A70U C71U", "yeast fitness (ln)": -0.404},
      {"variant": "U2G G6A C46U C66U A69G A70U", "yeast fitness (ln)": -0.00305},
      {"variant": "G1A U2G G6U A43C C66U A70G", "yeast fitness (ln)": -0.271},
      {"variant": "G6A A43C C46U C66U C71U", "yeast fitness (ln)": -0.12},
      {"variant": "U2G G6A C27U A43C C46U C66A A69G A70G C71U", "yeast fitness (ln)": -0.252},
      {"variant": "U2G C27U C46U C71U", "yeast fitness (ln)": -0.099},
      {"variant": "U2G G6A C27U A43C C66U A69G A70G C71U", "yeast fitness (ln)": -0.386},
      {"variant": "G1A U2G G6U A43C A70G C71U", "yeast fitness (ln)": -0.323},
      {"variant": "G6U C27U C46U A69G A70G C71U", "yeast fitness (ln)": -0.342},
      {"variant": "U2G G6A C27U C66U A70U", "yeast fitness (ln)": -0.0165},
      {"variant": "G1A C66A A70U", "yeast fitness (ln)": -0.0714},
      {"variant": "U2G G6A A43C C46U A70U C71U", "yeast fitness (ln)": -0.118},
      {"variant": "G1A U2C G6U C27U A43C C46U C66U A70U", "yeast fitness (ln)": -0.243},
      {"variant": "G1A U2G C27U C46U C66U A70U", "yeast fitness (ln)": -0.123},
      {"variant": "U2G G6U C27U A43C C46U C66A A69G A70G", "yeast fitness (ln)": -0.187},
      {"variant": "U2C G6U C27U A43C C46U C66A", "yeast fitness (ln)": 0.00284},
      {"variant": "G1A A43C C66U C71U", "yeast fitness (ln)": -0.289},
      {"variant": "G1A G6U A43C C46U C66U A70U C71U", "yeast fitness (ln)": -0.432},
      {"variant": "U2C C27U A43C A69G A70G", "yeast fitness (ln)": -0.0551},
      {"variant": "U2G G6A C66U C71U", "yeast fitness (ln)": -0.134},
      {"variant": "G1A U2G G6U C27U A43C C46U C66U A69G A70U C71U", "yeast fitness (ln)": -0.434},
      {"variant": "G6U C66A A70U C71U", "yeast fitness (ln)": -0.412},
      {"variant": "U2C C46U A70U", "yeast fitness (ln)": 0.0104},
      {"variant": "U2G G6U C27U C46U C66A A69G A70U", "yeast fitness (ln)": -0.0283},
      {"variant": "C66A A69G A70U C71U", "yeast fitness (ln)": -0.32},
      {"variant": "G1A U2C G6A C46U A69G A70U C71U", "yeast fitness (ln)": -0.0787},
      {"variant": "U2G C27U A43C C46U A70G", "yeast fitness (ln)": -0.227},
      {"variant": "U2G G6U C27U A43C C66U A70G", "yeast fitness (ln)": -0.356},
      {"variant": "G1A U2C G6A C27U C46U C66U A70U", "yeast fitness (ln)": -0.0971},
      {"variant": "G1A C27U A43C C46U C66A A69G A70U", "yeast fitness (ln)": -0.352},
      {"variant": "G1A C27U C66U A70G", "yeast fitness (ln)": -0.176},
      {"variant": "U2C C27U A43C C46U C66A A69G A70U C71U", "yeast fitness (ln)": -0.472},
      {"variant": "C27U A43C C66A A69G A70G C71U", "yeast fitness (ln)": -0.369},
      {"variant": "G1A U2C C27U A43C C46U C66U", "yeast fitness (ln)": -0.161},
      {"variant": "U2G C46U C66U A69G A70G", "yeast fitness (ln)": -0.174},
      {"variant": "G1A U2G G6A C27U A43C C66U A69G A70G C71U", "yeast fitness (ln)": -0.563},
      {"variant": "G1A C27U C66U A70G C71U", "yeast fitness (ln)": -0.225},
      {"variant": "U2C G6U A43C A70G C71U", "yeast fitness (ln)": -0.185},
      {"variant": "U2C C27U A43C C66U", "yeast fitness (ln)": -0.15},
      {"variant": "G1A U2C A43C A69G A70G C71U", "yeast fitness (ln)": -0.0094},
      {"variant": "G1A C27U A43C A70G", "yeast fitness (ln)": -0.173},
      {"variant": "G1A U2G C27U C66A A70G C71U", "yeast fitness (ln)": -0.306},
      {"variant": "U2C A43C A69G A70G C71U", "yeast fitness (ln)": -0.0143},
      {"variant": "G1A C27U A43C C46U C66A C71U", "yeast fitness (ln)": -0.231},
      {"variant": "U2G G6U C27U C66A C71U", "yeast fitness (ln)": -0.168},
      {"variant": "U2G A43C A70G", "yeast fitness (ln)": -0.182},
      {"variant": "U2C G6A C27U A43C C46U", "yeast fitness (ln)": -0.0171},
      {"variant": "U2G G6U C66U A70G", "yeast fitness (ln)": -0.154},
      {"variant": "U2C A43C C46U C66A A69G A70G", "yeast fitness (ln)": -0.15},
      {"variant": "G1A U2G C27U A43C A69G A70G C71U", "yeast fitness (ln)": -0.262},
      {"variant": "G1A U2C G6A C46U A69G A70U", "yeast fitness (ln)": -0.0526},
      {"variant": "G1A G6A C66U A69G A70U C71U", "yeast fitness (ln)": -0.266},
      {"variant": "G1A U2G G6A C27U A43C C66U A70G C71U", "yeast fitness (ln)": -0.479},
      {"variant": "G1A G6U C66U A70U C71U", "yeast fitness (ln)": -0.278},
      {"variant": "G6U C27U C66U C71U", "yeast fitness (ln)": -0.256},
      {"variant": "C27U C66A C71U", "yeast fitness (ln)": -0.117},
      {"variant": "G1A G6U A43C C46U A70U C71U", "yeast fitness (ln)": -0.297},
      {"variant": "U2C A43C C66A A69G A70G C71U", "yeast fitness (ln)": -0.168},
      {"variant": "G1A U2G G6U C66U A70G", "yeast fitness (ln)": -0.199},
      {"variant": "G1A U2G G6U C27U C46U C66A A70U", "yeast fitness (ln)": -0.322},
      {"variant": "U2G G6A A43C A69G A70G", "yeast fitness (ln)": -0.185},
      {"variant": "G1A G6U C46U C66U A69G A70U", "yeast fitness (ln)": -0.251},
      {"variant": "U2G C46U C66A A70U", "yeast fitness (ln)": -0.0904},
      {"variant": "U2G G6A A43C C66U A70G", "yeast fitness (ln)": -0.147},
      {"variant": "U2G G6U C27U C66U A69G A70U C71U", "yeast fitness (ln)": -0.439},
      {"variant": "G6A C66A", "yeast fitness (ln)": -0.163},
      {"variant": "U2C G6A C27U A69G A70G C71U", "yeast fitness (ln)": -0.216},
      {"variant": "G1A U2G A69G C71U", "yeast fitness (ln)": -0.135},
      {"variant": "G1A U2G A43C C46U C71U", "yeast fitness (ln)": -0.115},
      {"variant": "U2G C27U C46U C66U A70G", "yeast fitness (ln)": -0.117},
      {"variant": "U2G G6U A69G A70G C71U", "yeast fitness (ln)": -0.235},
      {"variant": "U2G G6A C66A A70G", "yeast fitness (ln)": -0.0981},
      {"variant": "G6U C27U A43C C46U C66U A69G C71U", "yeast fitness (ln)": -0.432},
      {"variant": "G1A U2G G6U C27U A43C C46U C66U A70G C71U", "yeast fitness (ln)": -0.466},
      {"variant": "G1A U2C A43C A70U", "yeast fitness (ln)": -0.108},
      {"variant": "G1A C66U A70G C71U", "yeast fitness (ln)": -0.287},
      {"variant": "G1A U2C G6A C66U A69G A70G", "yeast fitness (ln)": -0.0913},
      {"variant": "U2C G6U A43C C46U C66U A70G", "yeast fitness (ln)": -0.0851},
      {"variant": "U2C C27U C46U C66U A70G C71U", "yeast fitness (ln)": -0.075},
      {"variant": "U2C C27U A43C C46U C71U", "yeast fitness (ln)": -0.0612}
    ]}
  ]
}
